Measurements: ChEMBL document CHEMBL1145471, “Small molecule regulators of autophagy identified by an image-based high-throughput screen” (Proc Natl Acad Sci U S A, 2007)

Columns and labels:
Assay type in all cases: functional
[1] = tested on: H4; experiment: Increase in long-lived protein degradation in human H4 cells after 1 hr relative to control; design: concentration or dose not given beside the values
[2] = tested on: H4; experiment: Increase in long-lived protein degradation in human H4 cells after 24 hrs relative to control; design: concentration or dose not given beside the values
[3] = tested on: H4; experiment: Increase in long-lived protein degradation in human H4 cells after 2 hrs relative to control; design: concentration or dose not given beside the values
[4] = tested on: H4; experiment: Increase in light chain 3-GFP+ autophagosome vesicle area per cell in human H4 cells at 5.4 uM after 24 hrs by high throughput fluorescence microscopy relative to control
Outline: (§1)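 H4 cells stably expressing LC3-GFP, seeded in 96-well plates and exposed to compound for 24 h; fixed in 4% paraformaldehyde, nuclei stained with 3 μg/ml DAPI. Automated fluorescence microscopy scored number, size and intensity of LC3-GFP spots; values expressed relative to DMSO-treated wells, rapamycin positive control. Triplicate wells, mean ± SD; experiments repeated three times.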

[5] = tested on: H4; experiment: Effect on FYVE-RFP+ vesicle intensity per cell in human H4 cells after 8 hrs relative to control; design: concentration or dose not given beside the values
Outline: (§2)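 H4 cells stably expressing FYVE-RFP (H4-FYVE), grown in DMEM with 10% FBS, penicillin/streptomycin and 2 mM L-glutamine at 37°C, 5% CO2, seeded in 96-well plates and exposed to compound. Fixed in 4% paraformaldehyde, nuclei stained with 3 μg/ml DAPI, FYVE-RFP+ vesicles quantified by high-throughput fluorescence microscopy against DMSO control. Triplicate wells, mean ± SD.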

[6] = tested on: H4; experiment: Increase in light chain 3-GFP+ autophagosome vesicle number per cell in human H4 cells at 5.4 uM after 24 hrs by high throughput fluorescence microscopy relative to control
Outline: (§3)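 H4 cells stably expressing LC3-GFP, kept in DMEM/10% FBS at 37°C, 5% CO2, were seeded in 96-well plates and exposed to compound for 24 h. Cells were then fixed in 4% paraformaldehyde and stained with 3 μg/ml DAPI. Automated fluorescence microscopy scored the number, size and intensity of LC3-GFP spots. Values are percent of DMSO wells, in triplicate, mean ± SD. Rapamycin served as positive control.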

[7] = tested on: H4; experiment: Effect on FYVE-RFP+ vesicle intensity per cell in human H4 cells after 4 hrs relative to control; design: concentration or dose not given beside the values; outline: as §2
[8] = tested on: H4; experiment: Induction of light chain 3-GFP level in human H4 cells at 5.4 uM after 24 hrs by high throughput fluorescence microscopy relative to control; outline: as §3
[9] = tested on: H4; experiment: Effect on FYVE-RFP+ vesicle intensity per cell in human H4 cells after 2 hrs relative to control; design: concentration or dose not given beside the values; outline: as §2
[10] = tested on: H4; experiment: Increase in light chain 3-GFP+ autophagosome vesicle intensity per cell in human H4 cells at 5.4 uM after 24 hrs by high throughput fluorescence microscopy relative to control; outline: as §1
[11] = tested on: H4; experiment: Increase in long-lived protein degradation in human H4 cells after 4 hrs relative to control; design: concentration or dose not given beside the values
[12] = tested on: H4; experiment: Decrease in FYVE-RFP+ vesicle intensity per cell in human H4 cells after 8 hrs relative to control; design: concentration or dose not given beside the values; outline: as §2
[13] = tested on: H4; experiment: Increase in light chain 3-GFP+ autophagosome vesicle number per cell in human H4 cells at 6.5 uM after 24 hrs by high throughput fluorescence microscopy relative to control; outline: as §3
[14] = tested on: H4; experiment: Increase in light chain 3-GFP+ autophagosome vesicle area per cell in human H4 cells at 6.5 uM after 24 hrs by high throughput fluorescence microscopy relative to control; outline: as §1
[15] = tested on: H4; experiment: Decrease in FYVE-RFP+ vesicle intensity per cell in human H4 cells after 2 hrs relative to control; design: concentration or dose not given beside the values; outline: as §2
[16] = tested on: H4; experiment: Increase in light chain 3-GFP+ autophagosome vesicle intensity per cell in human H4 cells at 6.5 uM after 24 hrs by high throughput fluorescence microscopy relative to control; outline: as §1
[17] = tested on: H4; experiment: Decrease in FYVE-RFP+ vesicle intensity per cell in human H4 cells after 4 hrs relative to control; design: concentration or dose not given beside the values; outline: as §2
[18] = tested on: H4; experiment: Induction of light chain 3-GFP level in human H4 cells at 6.5 uM after 24 hrs by high throughput fluorescence microscopy relative to control; outline: as §3
[19] = tested on: H4; experiment: Increase in light chain 3-GFP+ autophagosome vesicle intensity per cell in human H4 cells at 4.5 uM after 24 hrs by high throughput fluorescence microscopy relative to control
Outline: (§4)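 H4 cells stably expressing LC3-GFP were grown in DMEM with 10% FBS and 2 mM L-glutamine at 37°C, 5% CO2. They were exposed to each compound for 24 h, with DMSO as negative and rapamycin as positive control. Cells were then fixed in 4% paraformaldehyde and stained with 3 μg/ml DAPI. High-throughput fluorescence imaging scored LC3-GFP spot number, size and intensity, expressed relative to DMSO. Mean ± SD of triplicates; experiments repeated three times.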

[20] = tested on: H4; experiment: Increase in light chain 3-GFP+ autophagosome vesicle area per cell in human H4 cells at 4.5 uM after 24 hrs by high throughput fluorescence microscopy relative to control
Outline: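 H4 cells stably expressing LC3-GFP, seeded in 96-well plates and exposed to compound for 24 h; screening concentrations were 3–12 μM, with rapamycin 0.22 μM and bafilomycin A1 0.40 μM. Cells fixed in 4% paraformaldehyde and stained with 3 μg/ml DAPI. Number, size and intensity of LC3-GFP spots measured by high-throughput fluorescence microscopy and expressed as percent of DMSO-treated wells. Rapamycin was the positive control. Triplicate wells, mean ± SD; experiments repeated three times.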

[21] = tested on: H4; experiment: Increase in light chain 3-GFP+ autophagosome vesicle number per cell in human H4 cells at 4.5 uM after 24 hrs by high throughput fluorescence microscopy relative to control; outline: as §4
[22] = tested on: H4; experiment: Induction of light chain 3-GFP level in human H4 cells at 4.5 uM after 24 hrs by high throughput fluorescence microscopy relative to control
Outline: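 H4 cells stably expressing LC3-GFP, grown in DMEM with 10% FBS, penicillin/streptomycin and 2 mM L-glutamine at 37°C, 5% CO2. Cells were seeded in 96-well plates and exposed to library compounds at 3–12 μM for 24 h, then fixed in 4% paraformaldehyde and stained with 3 μg/ml DAPI. LC3-GFP spot number, size and intensity were measured by high-throughput fluorescence microscopy and expressed relative to DMSO. Triplicates, mean ± SD.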

[23] = tested on: H4; experiment: Increase in light chain 3-GFP+ autophagosome vesicle area per cell in human H4 cells at 7.3 uM after 24 hrs by high throughput fluorescence microscopy relative to control; outline: as §1
[24] = tested on: H4; experiment: Induction of light chain 3-GFP level in human H4 cells at 7.3 uM after 24 hrs by high throughput fluorescence microscopy relative to control; outline: as §3
[25] = tested on: H4; experiment: Increase in light chain 3-GFP+ autophagosome vesicle number per cell in human H4 cells at 7.3 uM after 24 hrs by high throughput fluorescence microscopy relative to control; outline: as §3
[26] = tested on: H4; experiment: Increase in light chain 3-GFP+ autophagosome vesicle intensity per cell in human H4 cells at 7.3 uM after 24 hrs by high throughput fluorescence microscopy relative to control; outline: as §1
[27] = tested on: H4; experiment: Increase in light chain 3-GFP+ autophagosome vesicle number per cell in human H4 cells at 6.1 uM after 24 hrs by high throughput fluorescence microscopy relative to control; outline: as §3
[28] = tested on: H4; experiment: Induction of light chain 3-GFP level in human H4 cells at 6.1 uM after 24 hrs by high throughput fluorescence microscopy relative to control; outline: as §3
[29] = tested on: H4; experiment: Increase in light chain 3-GFP+ autophagosome vesicle intensity per cell in human H4 cells at 6.1 uM after 24 hrs by high throughput fluorescence microscopy relative to control; outline: as §1
[30] = tested on: H4; experiment: Increase in light chain 3-GFP+ autophagosome vesicle area per cell in human H4 cells at 3.8 uM after 24 hrs by high throughput fluorescence microscopy relative to control; outline: as §1

Compound `N#Cc1cc2c(OCC(O)CN3CCN(C(c4ccccc4)c4ccccc4)CC3)cccc2[nH]1` (configuration not stated) has an Activity [1] of 90.63%, an Activity [2] of 90.03% and an Activity [3] of 108.53%. It also gave an Activity [4] of 275.43%, an Activity [5] of 72.4% and an Activity [6] of 224.74%. It also gave an Activity [7] of 59.79%, an Activity [8] of 94.7% and an Activity [9] of 65.87%. It also gave an Activity [10] of 329.96% and an Activity [11] of 101.77%.

For `COc1ccc2c(c[n+](C)c3c4cc5c(cc4ccc23)OCO5)c1OC.[Cl-]` [CHELERYTHRINE CHLORIDE], the Activity [12] was 33.84%, the Activity [1] was 101.43% and the Activity [2] was 106.48%. The Activity [13] was 195.46%, the Activity [3] was 100.4% and the Activity [14] was 229.91%. For the same compound, the Activity [15] was 30.83%, the Activity [16] was 213.88% and the Activity [17] was 22.01%. The Activity [11] was 108.72% and the Activity [18] was 110.26%.

For `Cn1cc(C2=C(c3cn(CCCSC(=N)N)c4ccccc34)C(=O)NC2=O)c2ccccc21` [BISINDOLYLMALEIMIDE IX], the Activity [19] was 240.67%, the Activity [20] was 190.1% and the Activity [21] was 190.07%. It also gave an Activity [22] of 50.58%.

`CCOC(=O)[C@H]1O[C@@H]1C(=O)N[C@@H](CC(C)C)C(=O)NCCC(C)C` [ALOXISTATIN] gave an Activity [12] of 39.61%, an Activity [1] of 84.82% and an Activity [23] of 195.1%. For the same compound, the Activity [2] was 91.33%, the Activity [3] was 76.35% and the Activity [24] was 119.19%. It also gave an Activity [15] of 48.31%, an Activity [25] of 169.98% and an Activity [26] of 244.88%. For the same compound, the Activity [17] was 53.97% and the Activity [11] was 79.98%.

With `CC(C)(c1ccc(OCC2CO2)cc1)c1ccc(OCC2CO2)cc1` (configuration not stated) the Activity [12] was 58.53%, the Activity [1] was 96.5% and the Activity [23] was 175.52%. For the same compound, the Activity [2] was 91.78%, the Activity [3] was 84.65% and the Activity [24] was 132.48%. It also gave an Activity [15] of 44.65%, an Activity [25] of 156.58% and an Activity [26] of 182.11%. The Activity [17] was 53.06% and the Activity [11] was 95.85%.

Work on `CN(C)CCCn1cc(C2=C(c3c[nH]c4ccccc34)C(=O)NC2=O)c2ccccc21` [GF-109203] yielded an Activity [27] of 198.94%, an Activity [28] of 47.77% and an Activity [29] of 211.81%. For the same compound, the Activity [30] was 208.08%.
